# F508del corr: F508del CFTR correction, initial screen, CFBE line, single point; AID 720511, 2013; activity (quench increase), % at 7.58 µM; 350,000 tested, 0.36% active; CFBE cells, YFP halide quenching; stimulated with forskolin plus potentiator P3; % fluorescence drop versus neutral controls;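 active means mean added fluorescence quench of at least 8% versus neutral control, with both replicates also reaching 8%; inconclusive means only one of the mean or replicate conditions met; inactive means mean below 8% and not both replicates reaching 8%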;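 further: cells transiently co-express mutant CFTR-F508del with the halide-sensitive YFP; corrector assay measuring rescue of mutant channel to the surface after 24 h compound exposure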
# FGF22 binding: binders of human FGF22 protein, primary screen, FGF22 synaptogenesis inhibitor project, biophysical, thermal shift, single point; recombinant FGF22 thermal shift, SYPRO orange fluorescence; percent of sucrose octasulfate shift, DMSO zero; activity (Tm shift, normalised), % at 9.99 µM; 340,000 tested, 1.5% active; AID 651658, 2012;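 active means mean Tm shift, scaled 0 neutral to 100 positive control, at about 1.3% or above, every replicate too, limit read from the data; inconclusive means no clear call, values can overlap the other calls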
# DENV2 CPE rescue: inhibitors of DENV2 cytopathic effect, primary screen, cell-based, plate reader, single concentration; 350,000 tested, 1.7% active; DENV2-infected cells, cytopathic effect rescue; CPE inhibition, % at 9.99 µM; in the data active means CPE inhibition above about 20%, passing the limit was not always enough; inconclusive means no clear call, values can overlap the other calls; tested in BHK-21 cells;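 further: 0% = median of neutral control wells and 100% = median of positive control wells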
# ERAP1 inh: human ERAP1 aminopeptidase inhibitors, primary screen, biochemical, single point, plate reader | inhibition, % at 10.7 µM | Endoplasmic reticulum aminopeptidase 1 (Homo sapiens), Q9NZ08 | AID 652197, 2013 | recombinant ERAP1, Leu-AMC fluorescence, 60 min | 340,000 tested, 0.15% active;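 active means mean replicate inhibition of at least 30%, or all replicates individually reaching that 30% level; inactive means mean below 30% and not every replicate reaching it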;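 further: 0% = neutral control wells and 100% = L-leucinethiol positive control wells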
# Target sequence (Q9NZ08 whole entry, looked up): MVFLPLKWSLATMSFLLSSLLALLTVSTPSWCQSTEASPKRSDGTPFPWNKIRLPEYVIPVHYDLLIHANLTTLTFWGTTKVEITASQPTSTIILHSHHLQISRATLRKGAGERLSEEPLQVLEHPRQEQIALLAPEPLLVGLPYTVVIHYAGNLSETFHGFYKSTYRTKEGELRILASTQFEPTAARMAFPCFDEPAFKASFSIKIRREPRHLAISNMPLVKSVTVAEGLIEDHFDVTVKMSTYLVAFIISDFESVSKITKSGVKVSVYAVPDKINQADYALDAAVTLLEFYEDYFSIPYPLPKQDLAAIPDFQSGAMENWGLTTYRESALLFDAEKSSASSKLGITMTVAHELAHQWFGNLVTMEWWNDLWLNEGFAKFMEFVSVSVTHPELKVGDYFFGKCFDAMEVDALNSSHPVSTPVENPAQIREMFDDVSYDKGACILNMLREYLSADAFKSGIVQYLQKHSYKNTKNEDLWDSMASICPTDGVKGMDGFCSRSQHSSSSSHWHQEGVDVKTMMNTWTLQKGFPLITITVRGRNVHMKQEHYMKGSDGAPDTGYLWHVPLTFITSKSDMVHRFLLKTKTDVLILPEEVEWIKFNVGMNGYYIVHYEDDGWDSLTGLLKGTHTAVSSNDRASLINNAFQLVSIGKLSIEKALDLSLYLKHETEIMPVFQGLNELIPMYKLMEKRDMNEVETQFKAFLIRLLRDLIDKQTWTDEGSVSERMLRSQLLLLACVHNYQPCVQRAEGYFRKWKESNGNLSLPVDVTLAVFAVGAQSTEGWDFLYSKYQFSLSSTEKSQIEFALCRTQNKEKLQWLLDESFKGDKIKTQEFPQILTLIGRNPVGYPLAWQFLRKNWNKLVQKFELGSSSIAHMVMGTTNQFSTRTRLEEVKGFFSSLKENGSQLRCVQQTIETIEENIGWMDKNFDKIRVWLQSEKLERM
# E-sel inducer: E-selectin induction in HUVECs, primary screen, imaging, HUVEC, immunofluorescence imaging, single point; P16581; normalized: neutral wells 0, TNF-alpha wells 100; activation, % at 7.58 µM; 260,000 tested, 0.37% active;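 active means mean E-selectin-positive cell signal at least 10% of the positive control, reached in at least 60% of replicates, without over 20% cell loss; inconclusive means no rule given, readout overlaps actives, possibly toxicity-flagged; inactive means the rest, including those meeting only one limit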
#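 System: HUVEC / Compound: single concentration / Signal: immunofluorescence imaging / Read-out: percent E-selectin-positive cells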
# The depositor's hits bear a star; ? = inconclusive; · = no result shown; ! = a repeat was not active. Most compounds without a hit are left out; they make up all but 3.7% or so of the library.
SMILES,F508del corr,FGF22 binding,DENV2 CPE rescue,ERAP1 inh,E-sel inducer
CCC(=O)NNC(=O)CCC(=O)Nc1ccc(C)cc1C,3.7,43.4*,-2.3,-5.3,-0.3
O=C(Nc1ccccc1)OC1CC2CC1C1CCCC21 (stereo unspecified),-0.5,42.9*,14.8,-2.6,0.1
CN(C)N=Nc1ccc(S(=O)(=O)NC(Cc2ccccc2)C(=O)O)cc1 (stereo unspecified),1.8,0.1,-0.7,0.2,-0.1
COc1ccc(CCN2C(=O)CSCC2(C)C(=O)Nc2ccc3c(c2)OCCO3)cc1OC (stereo unspecified),-0.1,0.1,20.6*,6.4,-0.2
CN1C(=O)c2cc(NC(=O)Cc3ccccc3)ccc2OC[C@@H]2O[C@@H](CC(=O)NCC3CC3)CC[C@H]21,-3.0,-0.3,?,0.6,0.1
C[C@H](CO)N1C[C@H](C)[C@H](CN(C)C(=O)NC2CCCCC2)Oc2ccc(NC(=O)Cc3ccccc3)cc2C1=O,0.8,-0.3,33.2*,-2.6,-9.8
O=C(O)c1ccccc1-c1c2cc(I)c(=O)c(I)c-2oc2c(I)c(O)c(I)cc12,8.7*!,-0.3,?,106.1*,1.4
Cc1cc(C(=O)Nc2ccc(Cl)cc2)n(-c2ccccc2)n1,-3.2,-0.2,4.0,-2.5,41.1*
COc1ccc(C(CC(=O)N2CCCC(C)C2)c2c(O)cc(OC)cc2OC)cc1 (stereo unspecified),-4.1,0.0,14.2,3.0,0.3
Cc1ccc(S(=O)(=O)NC(Cc2ccccc2)C(=O)O)cc1C (stereo unspecified),-1.1,0.1,14.2,-0.7,58.5*
COc1cc(OC)cc(C(=O)NCC2CCN(C(=O)C(=O)c3cc4ccccc4o3)CC2)c1,2.2,0.1,10.4,-0.3,0.6
COc1cccc(CNC(=O)C[C@@H]2CC[C@H](NC(=O)C3CCC3)[C@@H](CO)O2)c1,0.8,0.0,-0.6,-1.3,-0.4
CC(=O)N1[C@H](CO)[C@H](c2ccccc2)[C@H]1CNC(=O)c1ccncc1,0.3,·,20.5*,-0.4,0.2
O=C(C1CCCC1)N1CC(=O)N2[C@@H](CO)[C@H](c3ccc(-c4ccccc4F)cc3)[C@@H]2C1,-1.4,·,4.6,4.2,0.4
COc1ccc(-c2c[n+](CC(=O)OC3CC(C)CCC3C(C)C)c3n2CCC3)cc1 (stereo unspecified),-11.2,43.3*,-3.0,-1.4,-3.3
O=C(C(=O)N1CCOCC1)c1c[nH]c2ccccc12,4.1,43.2*,-1.1,1.4,·
Cc1ccc2c(c1)c1nnc(SCC(=O)Nc3cccc(Cl)c3C)nc1n2CC(=O)O,·,1.7*,1.0,-6.0,·
C[C@@H]1CCCCO[C@H](CN(C)C(=O)c2ccccc2)[C@@H](C)CN([C@H](C)CO)C(=O)c2cc(NC(=O)CCC(F)(F)F)ccc2O1,-3.4,-0.2,-9.9,-0.6,-0.2
CO[C@@H]1CN(C)C(=O)c2cc(NS(C)(=O)=O)ccc2OC[C@@H](C)N(Cc2ccccc2)C[C@@H]1C,1.0,0.0,-5.7,-0.3,0.5
CC(C)NC(=O)N[C@@H]1CC[C@@H](CCNC(=O)C2CCCC2)O[C@H]1CO,3.6,0.1,-0.1,1.3,-0.3
CN1CCCN(Cc2nc(-c3cccc(C(F)(F)F)c3)no2)CC1,0.5,43.3*,-5.8,0.1,-0.1
C[C@@H]1CCCCO[C@@H](CN(C)Cc2ccc(C(=O)O)cc2)[C@@H](C)CN([C@@H](C)CO)C(=O)c2cc(NS(=O)(=O)c3ccccc3)ccc2O1,-0.5,0.0,?,·,0.1
CNC[C@@H]1Oc2ncc(-c3ccccc3)cc2C(=O)N([C@H](C)CO)C[C@@H]1C,-0.4,-0.1,1.9,0.5,-0.5
C[C@H]1CCCCO[C@H](CN(C)S(=O)(=O)c2cccs2)[C@@H](C)CN([C@@H](C)CO)C(=O)c2cc(NC(=O)Nc3ccc(F)cc3)ccc2O1,-0.2,-0.3,-6.7,0.4,-0.1
Cc1ccc(-c2ccc([C@H]3[C@@H](CO)N4CCCCN(C(=O)Nc5cccc(F)c5)C[C@H]34)cc2)cc1,8.0*,-1.2,-10.8,-0.8,-0.2
SMILES,F508del corr,FGF22 binding,DENV2 CPE rescue,ERAP1 inh,E-sel inducer
O=[N+]([O-])c1cc(C(F)(F)F)ccc1N1CCCC(O)C1 (stereo unspecified),-1.3,42.9*,-1.3,-8.3,-0.3
COc1ccc(-c2nc(SCC(=O)Nc3cccc(S(N)(=O)=O)c3)n[nH]2)cc1,3.8,1.8*,3.9,-1.1,-0.1
COc1ccc(/C(N)=N/OC(=O)c2ccco2)cc1,-1.7,42.4,1.6,2.1,·
CCC(=O)N1[C@H](CO)[C@@H]2c3ccccc3N(C(=O)c3cccc(OC)c3)C[C@@H]21,2.6,·,·,·,-0.3
Cc1noc(C)c1NC(=O)Nc1ccc2c(c1)C(=O)N([C@H](C)CO)C[C@@H](C)[C@H](CN(C)C(=O)NC1CCCCC1)OCCCC[C@@H](C)O2,0.8,0.0,6.5,1.4,0.1
O=C(NCC[C@@H]1CC[C@@H](NC(=O)C2CCCCC2)[C@H](CO)O1)c1cnccn1,-1.0,-0.1,-1.4,0.6,-0.2
C[C@@H]1CN([C@H](C)CO)S(=O)(=O)c2ccc(C#Cc3ccccc3)cc2O[C@@H]1CN(C)C(=O)c1ccccn1,-5.5,-0.4,42.2*,4.5,0.4
C[C@H]1CN([C@@H](C)CO)C(=O)c2cc(NS(=O)(=O)c3cccs3)ccc2O[C@@H]1CN(C)C(=O)Nc1ccc2c(c1)OCO2,-1.0,-0.2,16.6,-1.8,1.4
Cc1ccc(C)c(NC(=O)C2CC(O)CN2C(=O)Oc2ccccc2)c1 (stereo unspecified),1.2,-0.2,-0.8,39.3*,·
Cc1cc(C(=O)Nc2cccc3c2O[C@H](CN(C)Cc2ccc(C(=O)O)cc2)[C@H](C)CN([C@H](C)CO)C3=O)n(C)n1,0.3,0.2,45.7*,-0.7,-0.4
CCCC#Cc1cnc2c(c1)C(=O)N([C@@H](C)CO)C[C@H](C)[C@@H](CN(C)Cc1ccc3c(c1)OCO3)O2,3.0,·,-10.6,·,-0.2
CO[C@H]1CN(C)C(=O)c2cc(NC(=O)Cc3ccccc3)ccc2OC[C@H](C)NC[C@@H]1C,-1.9,0.1,5.0,·,0.0
C[C@H]1CN([C@@H](C)CO)C(=O)c2ccccc2-c2ccccc2CO[C@H]1CN(C)Cc1ccccc1C(F)(F)F,-6.3,-0.7,21.1*,9.6,-0.5
O=C(Nc1nnc(-c2cccs2)o1)c1ccc(S(=O)(=O)N2CCOCC2)cc1,2.8,44.4*,-1.8,-1.8,·
C=CCNC(=O)[C@H]1[C@@H]2C(=O)O[C@@H](c3ccccc3)[C@@H](c3ccccc3)N2[C@@H](c2ccc(O)cc2)[C@]12C(=O)N(C(=O)OCCOC)c1ccc(C#Cc3ccc(OC)cc3)cc12,-1.5,-0.2,11.1,1.4,·
C[C@@H]1CN([C@@H](C)CO)C(=O)c2cccc(NS(=O)(=O)c3cccs3)c2O[C@H]1CN(C)CC1CCCCC1,1.8,-0.6,33.5*,1.7,·
Cc1noc(C)c1NC(=O)Nc1ccc2c(c1)C(=O)N([C@H](C)CO)C[C@H](C)[C@@H](CN(C)S(=O)(=O)c1ccc(F)cc1)O2,-1.4,0.2,13.7,0.6,0.0
